Assay results as given in PubChem BioAssay.
Inconclusive results are not listed. The source made the active and inactive calls.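 The calls were made as follows, unless noted: active = cell viability at or below a set limit in both duplicate runs, the limit being the all-compound median minus 4 SD (cut at about 23% in these data, passing the limit was not always enough); inconclusive = no clear call, values can overlap the other calls; inactive = the rest.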

Assays:
[1] = OD615 S. cerevisiae growth inhibition, permissive medium, pilot counter-assay, permissive growth control for S. cerevisiae lifespan shortening project (AID 705;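 active = growth inhibition above 25% in both replicates, a cutoff set 3 SD above the mean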); conditions: OD615, 24 h, at 10 µM, stronger effect = higher value
Outline: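 assay system = Saccharomyces cerevisiae strain carrying genetically modified DeaD replicative-lifespan system | medium = SC raffinose/galactose permissive medium | dosing = 10 µM single dose, 0.25% DMSO | schedule = 24 h compound exposure at 30 °C after 4 h pre-growth | measured by = OD at 615 nm | read-out basis = growth inhibition from lowered OD615 after 24 h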

[2] = Restrictive medium S. cerevisiae growth inhibition, OD615, pilot screen of yeast lifespan reduction project, restrictive growth control (AID 706;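 active = growth inhibition above a set limit, 3 SD over mean compound inhibition, in both replicates, cut at about 43% in these data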;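 also: modified DeaD lifespan yeast strain shifted to restrictive glucose medium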); conditions: OD615, 48 h, at 10 µM, stronger effect = higher value
Outline: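 Buffer or medium: CSMM-D glucose medium. Material: genetically modified Saccharomyces cerevisiae, DeaD replicative lifespan assay strain. Times: 48 h compound exposure at 30 °C. Measured by: optical density at 615 nm.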

[3] = viability gain of MRP-1-high H69AR cells under doxorubicin, pilot screen, MRP-1 activator project, CellTiter-Glo, duplicate (AID 807;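 active = viability increase at or above a cutoff of the median across tested compounds plus 3 SD, cut at about 8.5% in these data, passing the limit was not always enough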;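 also: compound pretreatment 18-22 h then 72 h combined with doxorubicin; 0% = doxorubicin alone and 100% = vehicle without doxorubicin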); conditions: H69AR viability with doxorubicin, CellTiter-Glo luminescence; at 10 µM; stronger effect = higher value
[4] = growth suppression of beta-catenin knockout HCT116, pilot screen, human colon tumor cells (AID 823); conditions: CellTiter-Glo, 60 h, at 10 µM, stronger effect = lower value;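 also: 0% = wells killed by 20 µM Hyamine and 100% = untreated DMSO cell wells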
[5] = growth suppression of PTEN-deleted HCT116, pilot screen, cell-based, HCT116 clonal line, CellTiter-Glo (AID 824;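 active = viability at or below 27.92% in each of two runs, the all-compound median minus 4 SD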;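 also: 0% = 20 µM Hyamine control and 100% = vehicle cell control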); conditions: 60 h, at 10 µM, stronger effect = lower value
[6] = inhibitors of the yeast RAM network, pilot screen, dse1pr::URA3 reporter, 5-FOA selection (AID 869;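 active = inhibition over a set limit, the all-compound mean plus 3 SD, in both replicate runs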;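 also: 0% = DMSO wells with no growth and 100% = 10 µM 1-NA-PP1 with full growth; RAM network block rescues cells from 5-FOA so hits raise OD615 growth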); conditions: S. cerevisiae dse1pr::URA3 5-FOA growth, OD615, 2 d; at 10 µM; stronger effect = higher value; strain carries analog-sensitive mutant Cbk1 kinase
[7] = RAM signaling pathway blockade in yeast – S. cerevisiae, Pdr1DBD-CYC8 efflux-inhibited sensitized strain, primary screen (AID 1298;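 active = RAM network inhibition above 8.4% in each of two replicates, 3 SD over the compound average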;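 also: 0% = DMSO untreated cells without growth and 100% = 10 µM 1-NA-PP1 full growth; higher means more yeast growth rescued from 5-FOA killing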); conditions: S. cerevisiae cbk1-as DSE1-URA3 strain, 5-FOA growth OD615, 2 d; at 50 µM; stronger effect = higher value

Cc1n[nH]c(=O)nc1NCc1ccccc1
inactive: growth inhibition [1] -8.25% | growth inhibition [2] -29% | viability increase [3] -0.55% | viability [4] 95% | viability [5] 93.9% | inhibition [6] 1.48% | RAM network inhibition [7] 0.91%

CCOC(=O)C1CCN(CC(O)COc2ccc(C(C)(C)CC)cc2)CC1 (stereo not drawn)
inactive: growth inhibition [1] -14% | growth inhibition [2] -10.4% | viability increase [3] -4.71% | viability [4] 65.6% | viability [5] 73.5% | inhibition [6] -0.58% | RAM network inhibition [7] 0.78%

COc1ccc(Cc2nc(-c3ccc(Br)o3)no2)cc1OC
inactive: growth inhibition [1] -14.4% | growth inhibition [2] -3.81% | viability increase [3] -0.22% | viability [4] 92.2% | viability [5] 81.2% | inhibition [6] 0.995% | RAM network inhibition [7] 4.17%

CCOC(=O)N1CCN(C(=O)CSc2nc3c(cnn3-c3ccccc3)c(=O)[nH]2)CC1
inactive: growth inhibition [1] -2.34% | growth inhibition [2] -4.3% | viability increase [3] -4.92% | viability [4] 98.9% | viability [5] 99% | inhibition [6] 0.19% | RAM network inhibition [7] -1.2%

COc1ccc(C)cc1NC(=O)CSc1nnc(-c2ccco2)n1Cc1ccco1
inactive: growth inhibition [1] -0.8% | growth inhibition [2] 10.4% | viability increase [3] -2.06% | viability [4] 99.8% | viability [5] 90.8% | inhibition [6] 2.08% | RAM network inhibition [7] 6.62%

COc1ccccc1C(=O)Nc1nnc(-c2ccc3c(c2)CCCC3)o1
inactive: growth inhibition [1] -10.5% | growth inhibition [2] 7.12% | viability increase [3] -0.59% | viability [4] 90.2% | viability [5] 85.1% | inhibition [6] 0.08% | RAM network inhibition [7] -0.58%

COc1cccc(C(c2sc3ncnn3c2O)N2CCc3ccccc3C2)c1 (stereo not drawn)
inactive: growth inhibition [1] -0.12% | growth inhibition [2] 2.29% | viability increase [3] 2.58% | viability [4] 104% | viability [5] 93.2% | inhibition [6] 1.8% | RAM network inhibition [7] 11.3%

CS(=O)(=O)Nc1cccc2cccnc12
inactive: growth inhibition [1] 5.63% | growth inhibition [2] -1.19% | viability increase [3] -4.19% | viability [4] 50.4% | viability [5] 56.7% | inhibition [6] 2.3% | RAM network inhibition [7] 0.27%

COc1ccc(-c2nnc(NC(=O)C(C)C)s2)c(OC)c1
inactive: growth inhibition [1] -18.6% | growth inhibition [2] -10.3% | viability increase [3] -2.16% | viability [4] 96% | viability [5] 88.8% | inhibition [6] 4.28% | RAM network inhibition [7] 9.53%

Cc1ccccc1C(=O)NCCN=C1NS(=O)(=O)c2ccccc21
inactive: growth inhibition [1] -7.76% | growth inhibition [2] 10.5% | viability increase [3] 0.1% | viability [4] 113% | viability [5] 103% | inhibition [6] 0.69% | RAM network inhibition [7] 1.88%

CCN1CCCC1CNC(=O)c1cc2c(-c3ccc(Cl)cc3)nn(C)c2s1 (stereo not drawn)
active: viability [4] 2.03% | viability [5] 2.04%
inactive: growth inhibition [1] -7.45% | growth inhibition [2] 10.1% | viability increase [3] -8.33% | inhibition [6] 1.31% | RAM network inhibition [7] 8.33%

COc1ccc(C2N3CC4(C)CN2CC(C)(C3)C4O)cc1 (stereo not drawn)
inactive: growth inhibition [1] -17.7% | growth inhibition [2] -6.65% | viability increase [3] 0.42% | viability [4] 106% | viability [5] 97.2% | inhibition [6] 1.22% | RAM network inhibition [7] -0.16%

Cc1cc(Nc2cccc(C)c2C)n2nc(C)nc2n1
inactive: growth inhibition [1] -17% | growth inhibition [2] -8.21% | viability increase [3] -1.13% | viability [4] 102% | viability [5] 98.3% | inhibition [6] 1.25% | RAM network inhibition [7] 3.39%

CCOC(=O)c1cnc2nc[nH]n2c1=O
inactive: growth inhibition [1] 1.53% | growth inhibition [2] 11.7% | viability increase [3] 2.64% | viability [4] 104% | viability [5] 103% | inhibition [6] 0.33% | RAM network inhibition [7] -0.24%

COc1ccc(N2Cc3cccc(C(=O)N4CCN(C(=O)c5ccco5)CC4)c3C2=O)cc1
inactive: growth inhibition [1] 3.88% | growth inhibition [2] 11.3% | viability increase [3] -1.86% | viability [4] 99.3% | viability [5] 91% | inhibition [6] 2.62% | RAM network inhibition [7] 3.36%

c1ccc(-c2ccc(-c3nc(-c4ccncc4)no3)cc2)cc1
inactive: growth inhibition [1] 14.4% | growth inhibition [2] 14.4% | viability increase [3] 2.99% | viability [4] 66.4% | viability [5] 82.5% | inhibition [6] 1.32% | RAM network inhibition [7] 2.1%

O=C1CC(c2nc3ccccc3[nH]2)CN1c1cccc(C(F)(F)F)c1 (stereo not drawn)
inactive: growth inhibition [1] -1.92% | growth inhibition [2] 4.75% | viability increase [3] 6.49% | viability [4] 86% | viability [5] 76.5% | inhibition [6] 1.1% | RAM network inhibition [7] -2.12%

CCN1CCN(C(=O)CSCc2nc(-c3ccc(OC)c(OC)c3)oc2C)CC1
inactive: growth inhibition [1] -3.83% | growth inhibition [2] -7.22% | viability increase [3] -1.52% | viability [4] 101% | viability [5] 101% | inhibition [6] 0.475% | RAM network inhibition [7] 1.3%

C=CCn1c(SCCC#N)nnc1-c1ccncc1
inactive: growth inhibition [1] -5.01% | growth inhibition [2] -18.7% | viability increase [3] -3.07% | viability [4] 100% | viability [5] 93.4% | inhibition [6] 1.88% | RAM network inhibition [7] -0.94%

Cc1ccc(C(=O)CSc2nnc(-c3cccs3)n2C)o1
inactive: growth inhibition [1] 1.85% | growth inhibition [2] 28.1% | viability increase [3] -3.5% | viability [4] 108% | viability [5] 108% | inhibition [6] 0.5% | RAM network inhibition [7] 3.7%

O=C(NC1CCCCC1)C(c1ccccc1)N1CCCC1 (stereo not drawn)
inactive: growth inhibition [1] 1.67% | growth inhibition [2] -3.42% | viability increase [3] -1.59% | viability [4] 96.6% | viability [5] 97.7% | inhibition [6] 1.43% | RAM network inhibition [7] 5.5%

CCOC(=O)c1c(NC(=O)c2cc(C3CC3)on2)sc2c1CCCC2
inactive: growth inhibition [1] -9.14% | growth inhibition [2] 0.505% | viability increase [3] -1.3% | viability [4] 102% | viability [5] 97.5% | inhibition [6] 1.49% | RAM network inhibition [7] 8.09%

CCOc1ccc(-c2nc(CSc3nncs3)cs2)cc1OC
inactive: growth inhibition [1] 4.37% | growth inhibition [2] 16.2% | viability increase [3] -3.61% | viability [4] 84.1% | viability [5] 82% | inhibition [6] 0.655% | RAM network inhibition [7] 5.42%

Cc1ccc(-c2nn(CC(=O)O)c(=O)c3ccccc23)cc1
inactive: growth inhibition [1] -19.3% | growth inhibition [2] -13.9% | viability increase [3] 1.3% | viability [4] 104% | viability [5] 96.2% | inhibition [6] 2.12% | RAM network inhibition [7] 1.1%
